Results on five compounds are retold here after article PMC7938327 (Journal of medicinal chemistry, 2017).

Structures are written as SMILES. Entries after “also recorded” stand apart in the source; their conditions may differ.

Series [1] deals with T1, purified recombinant ENPP6 (Homo sapiens, UniProt Q6UWR7).
T1 sequence (Q6UWR7 23-440): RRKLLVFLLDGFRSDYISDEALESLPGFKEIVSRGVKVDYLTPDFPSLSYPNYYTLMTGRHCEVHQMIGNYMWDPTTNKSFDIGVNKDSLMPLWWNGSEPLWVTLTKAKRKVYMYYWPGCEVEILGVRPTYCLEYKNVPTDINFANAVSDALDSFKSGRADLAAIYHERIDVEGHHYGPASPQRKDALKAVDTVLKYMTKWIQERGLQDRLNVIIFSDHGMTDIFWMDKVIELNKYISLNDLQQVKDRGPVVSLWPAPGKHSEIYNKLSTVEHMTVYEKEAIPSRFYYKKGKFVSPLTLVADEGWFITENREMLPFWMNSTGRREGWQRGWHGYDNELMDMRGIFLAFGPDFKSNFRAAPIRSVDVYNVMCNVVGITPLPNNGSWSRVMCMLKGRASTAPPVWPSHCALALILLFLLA
Briefly: ENPP6 inhibition, pNPPC hydrolysis. As to conditions: 10 μM pNPPC, 10 nM ENPP6, compound 0 to 10 μM; data not shown. It is filed as biochemical. The method in brief: (§1)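 Purified recombinant enzyme (0 or 10 nM) was incubated with 10 μM pNPPC and 0–10 μM test compound in triplicate wells. Buffers were 100 mM Tris, 500 mM NaCl, 0.05% Triton, pH 9.0 for ENPP6, and 50 mM Tris, 150 mM NaCl, 10 mM taurocholate, pH 8.5 for ENPP7. Absorbance at 405 nm was read every 2 min for 1 h.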

Series [2] concerns the target T2, human recombinant ATX (Homo sapiens, UniProt Q13822). Briefly: ATX lysophospholipase D activity, FS-3 hydrolysis. It is filed as biochemical. Particulars: for mechanism: FS-3 0 to 10 μM, inhibitor 0, 0.5 × IC50 or 2 × IC50, best global fit.
The target of series [3] is T3, purified recombinant ENPP7 (Homo sapiens, UniProt Q6UWV6).
T3 sequence (Q6UWV6 22-458): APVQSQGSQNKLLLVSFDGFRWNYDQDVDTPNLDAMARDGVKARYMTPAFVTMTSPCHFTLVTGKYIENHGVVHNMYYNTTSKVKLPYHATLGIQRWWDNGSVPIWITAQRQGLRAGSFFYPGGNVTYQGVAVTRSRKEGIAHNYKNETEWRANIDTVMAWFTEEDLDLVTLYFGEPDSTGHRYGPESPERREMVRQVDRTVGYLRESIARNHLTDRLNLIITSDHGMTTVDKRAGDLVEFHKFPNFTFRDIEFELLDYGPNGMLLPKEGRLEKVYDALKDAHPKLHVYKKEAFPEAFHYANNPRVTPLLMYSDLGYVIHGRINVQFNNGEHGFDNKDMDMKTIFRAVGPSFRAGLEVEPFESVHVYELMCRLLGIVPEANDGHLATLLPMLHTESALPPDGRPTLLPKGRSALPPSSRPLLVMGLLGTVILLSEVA
Briefly: ENPP7 inhibition, pNPPC hydrolysis. The format is biochemical. As to conditions: 10 μM pNPPC, 10 nM ENPP7, compound 0 to 10 μM; data not shown. A digest of the protocol:
as §1

A short description of series [4]: In vitro stability in 4T1 cell culture by LC-MS. It is filed as in vitro ADME, mouse. Particulars: 40 h of exposure to 4T1 cells.
The target in series [5] is T2, human recombinant ATX. Briefly: ATX nucleotide pyrophosphatase activity, pNP-TMP hydrolysis. As to conditions: 1 mM pNP-TMP, 4 nM ATX, compound 0 to 1 μM. It is filed as biochemical. The method in brief: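 Human recombinant FLAG-tagged ATX was expressed in Sf9 insect cells and purified on anti-FLAG resin. Absorbance at 405 nm was read every 2 min for 1 h.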
In series [6] the test system is A2058 human melanoma cells. Briefly: ATX-mediated in vitro invasion assay. It is filed as cell-based. Particulars: exogenous LPC and recombinant ATX; for inhibition of A2058 cell invasion, screen at 10 μM: compared with 30; for inhibition of A2058 cell invasion (in words): dose–response.
The next series has as its target LPA1 (Homo sapiens, UniProt Q92633). Briefly: LPA-mediated Ca2+ mobilization, LPA1 RH7777 cells. The format is cell-based. Particulars: for antagonist activity at LPA1 (in words): LPA1-elicited Ca2+ responses. The method in brief: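 Rat hepatoma RH7777 cells stably expressing LPA1 were seeded at 5 × 10^4 per well on poly-L-lysine, left overnight, then serum-deprived 4 h in HEPES-Krebs buffer pH 7.4. Cells were loaded 30 min with 4.5 μg/mL Fura-2AM plus 0.45% Pluronic F-127. […] The 340/510 and 380/510 nm ratio was read every 3.42 s for 70 s, normalized to LPA Emax, and fitted by variable-slope regression for IC50.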
In general terms: Calcium assays in cells follow changes in intracellular calcium, usually with a dye or a luminescent sensor.

The subject of series [7] is 4T1 breast cancer cell line. Briefly: Chemoresistance of 4T1 cells to paclitaxel. Particulars: for LD50 to PT with ATX inhibitor pretreatment: 24 h pretreatment with 3 μM compound, then PT 48 h. It is filed as cell-based, mouse.
The test system of series [8] is 4T1-TaxR cancer stem-like cells (mammospheres). Briefly: 4T1-TaxR mammosphere viability with paclitaxel. The format is cell-based, mouse.
The target of another series is LPA2 (Homo sapiens, UniProt Q9HBW0). Briefly: LPA-mediated Ca2+ mobilization, LPA2 MEF cells. The format is cell-based. As to conditions: read-out: LPA2 Emax.
The target of another series is T4, LPA3 (Homo sapiens, UniProt Q9UBY5).
T4 sequence (Q9UBY5 1-353): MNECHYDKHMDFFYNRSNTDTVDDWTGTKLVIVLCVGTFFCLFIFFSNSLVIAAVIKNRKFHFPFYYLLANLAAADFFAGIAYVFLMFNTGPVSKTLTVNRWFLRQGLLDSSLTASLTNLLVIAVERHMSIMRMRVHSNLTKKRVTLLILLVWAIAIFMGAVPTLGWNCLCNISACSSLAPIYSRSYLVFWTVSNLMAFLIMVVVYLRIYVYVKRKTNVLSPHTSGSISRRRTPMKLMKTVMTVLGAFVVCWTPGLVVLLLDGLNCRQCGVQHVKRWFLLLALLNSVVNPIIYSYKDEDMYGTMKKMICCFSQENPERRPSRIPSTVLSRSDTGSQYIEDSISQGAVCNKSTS
Briefly: LPA-mediated Ca2+ mobilization, LPA3 RH7777 cells. The format is cell-based. As to conditions: RH7777, read-out: LPA3 Emax.

A further series has as its target LPA5 (Homo sapiens, UniProt Q9H1C0). Briefly: LPA-mediated Ca2+ mobilization, LPA5 B103 cells. Particulars: LPA 18:1 alone; normalized to percentage of LPA 18:1 Emax. The format is cell-based.
The target of the next series is LPA4 (Homo sapiens, UniProt Q99677). Briefly: LPA-mediated Ca2+ mobilization, LPA4 CHO cells. It is filed as cell-based. Particulars: read-out: LPA4 Emax.
Sequence of LPA4 (Q99677 whole entry, species assumed): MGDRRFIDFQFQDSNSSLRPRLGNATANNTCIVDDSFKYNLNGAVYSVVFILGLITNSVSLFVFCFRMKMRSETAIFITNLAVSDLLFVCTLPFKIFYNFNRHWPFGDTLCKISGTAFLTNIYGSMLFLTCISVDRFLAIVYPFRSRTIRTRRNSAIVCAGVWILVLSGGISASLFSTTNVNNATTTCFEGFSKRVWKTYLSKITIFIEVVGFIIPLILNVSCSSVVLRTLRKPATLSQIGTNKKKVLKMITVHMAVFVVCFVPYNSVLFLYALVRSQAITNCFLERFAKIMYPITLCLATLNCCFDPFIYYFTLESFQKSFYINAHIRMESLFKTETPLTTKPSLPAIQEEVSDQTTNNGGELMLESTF

Sequence of LPA1 (Q92633 whole entry, species assumed): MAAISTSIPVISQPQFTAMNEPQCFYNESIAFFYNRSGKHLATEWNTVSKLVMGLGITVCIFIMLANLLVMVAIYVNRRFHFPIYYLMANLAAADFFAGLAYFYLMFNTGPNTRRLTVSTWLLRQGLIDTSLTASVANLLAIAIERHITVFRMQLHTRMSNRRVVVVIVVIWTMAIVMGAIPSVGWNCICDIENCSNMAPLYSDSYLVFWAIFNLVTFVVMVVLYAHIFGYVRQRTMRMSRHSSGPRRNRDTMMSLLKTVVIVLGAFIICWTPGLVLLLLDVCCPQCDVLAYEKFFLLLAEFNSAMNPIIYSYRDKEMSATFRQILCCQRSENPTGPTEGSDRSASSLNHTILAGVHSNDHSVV
Sequence of LPA2 (Q9HBW0 whole entry, species assumed): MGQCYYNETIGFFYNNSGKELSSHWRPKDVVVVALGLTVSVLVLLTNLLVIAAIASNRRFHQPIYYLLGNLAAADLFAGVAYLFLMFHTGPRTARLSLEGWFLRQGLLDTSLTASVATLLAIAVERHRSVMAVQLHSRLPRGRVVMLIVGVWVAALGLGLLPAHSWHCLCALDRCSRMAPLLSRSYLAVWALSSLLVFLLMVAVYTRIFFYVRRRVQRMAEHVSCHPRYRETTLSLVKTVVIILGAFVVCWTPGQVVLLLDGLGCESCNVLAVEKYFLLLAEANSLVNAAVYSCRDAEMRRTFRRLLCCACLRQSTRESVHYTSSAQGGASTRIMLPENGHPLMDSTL
Sequence of LPA5 (Q9H1C0 whole entry, species assumed): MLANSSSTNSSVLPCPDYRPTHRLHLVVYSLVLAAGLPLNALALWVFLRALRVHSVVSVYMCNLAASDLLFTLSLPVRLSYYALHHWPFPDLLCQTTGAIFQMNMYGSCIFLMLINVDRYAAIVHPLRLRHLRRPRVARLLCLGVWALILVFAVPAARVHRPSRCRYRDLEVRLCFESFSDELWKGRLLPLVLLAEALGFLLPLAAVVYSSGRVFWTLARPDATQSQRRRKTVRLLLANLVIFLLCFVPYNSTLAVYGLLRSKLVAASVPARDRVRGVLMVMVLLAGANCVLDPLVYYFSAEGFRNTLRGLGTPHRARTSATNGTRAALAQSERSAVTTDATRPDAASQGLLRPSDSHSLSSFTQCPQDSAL

Consider `O=C(Nc1cc(F)c(F)c(F)c1)c1cc(S(=O)(=O)N2CCOCC2)c(Cl)cc1Cl` [Compound 3b, 2,4-Dichloro-5-(morpholinosulfonyl)-N-(3,4,5-trifluorophenyl)-benzamide], for which the “inhibitory activity for ENPP6” value in series [1] is reported as “lack inhibitory action”. At human recombinant ATX [2], the mechanism entry is given as “competitive”. Besides, in series [3], the “inhibitory activity for ENPP7” value is given as “lack inhibitory action”. Moreover, the “in vitro stability (in words)” value in series [4] is reported as “significant stability”. Further, the pNP-TMP inhibition result on human recombinant ATX [5] was “sparing effects on hydrolysis of the nucleotide substrate pNP-TMP and none”. In series [6], the “inhibition of A2058 cell invasion, screen at 10 μM” value (“inhibition … at 10 μM” for short) was “as effective as 30” and the “inhibition of A2058 cell invasion (in words)” value (“inhibition … (in words)” below) is “inhibit ATX-dependent invasion; also recorded: dose dependently decreased A2058 cell invasion”. In addition, the “antagonist activity at LPA1 (in words)” value at LPA1 was “weak antagonist action; also recorded: exhibited antagonist activity; also recorded: effective in antagonizing LPA1-elicited Ca^2+ responses”. Besides, the “LD50 to PT with ATX inhibitor pretreatment” value in [7] is recorded as 127 nM. The “resensitization of cancer stem-like cells to PT (in words)” value in [8] (4T1-TaxR cells) was “potently reduced in vitro chemotherapeutic resistance; also recorded: effectively resensitized”. In addition, in [8] (4T1-TaxR mammospheres, PT 100 nM, compound 5 μM, 3 days), the “further reduction of cell viability compared to PT alone” value is 25–30%.

On to `O=C(Nc1cc(F)c(Cl)c(F)c1)c1cc(S(=O)(=O)N2CCOCC2)c(Cl)cc1Cl` [Compound 3f, 2,4-Dichloro-N-(4-chloro-3,5-difluorophenyl)-5-(morpholinosulfonyl)benzamide], for which the “inhibitory activity for ENPP6” value in [1] is given as “lack inhibitory action”. Besides, the mechanism result on human recombinant ATX [2] was “competitive”. In series [3], the “inhibitory activity for ENPP7” value is recorded as “lack inhibitory action”. The “in vitro stability (in words)” value in series [4] was “significant stability”. The pNP-TMP inhibition entry on human recombinant ATX [5] was “none”. Also, in [6], the “inhibition … at 10 μM” value is listed as “as effective as 30” and the “inhibition … (in words)” value is “dose dependently decreased A2058 cell invasion”. For the same compound, the “antagonist activity at LPA1 (in words)” value on LPA1 is “weak antagonist action; also recorded: exhibited antagonist activity; also recorded: effective in antagonizing LPA1-elicited Ca^2+ responses”. In addition, the “LD50 to PT with ATX inhibitor pretreatment” value in series [7] stood at 66 nM.

Consider `O=S(=O)(c1cc(C(=S)Nc2cc(F)c(F)c(F)c2)c(Cl)cc1Cl)N1CCOCC1` [Compound 14, 2,4-Dichloro-5-(morpholinosulfonyl)-N-(3,4,5-trifluorophenyl)-benzothioamide], for which the “fold IC50 improvement relative to parent compound 3” value at human recombinant ATX [2] (ATX, FS-3) is reported as 3 fold. The mechanism result at human recombinant ATX [2] is listed as “competitive”. Moreover, on human recombinant ATX [2] (FS-3 substrate), the “ATX inhibitory activity (in words)” value is “retained similar inhibitory activity as the amide analogues”. Also, the “in vitro stability (in words)” value in [4] is reported as “significant stability”. Moreover, the pNP-TMP inhibition result on human recombinant ATX [5] is “none”. For the same compound, in [6], the “inhibition … at 10 μM” value is listed as “as effective as 30” and the “inhibition … (in words)” value is on record as “inhibit ATX-dependent invasion; also recorded: dose dependently decreased A2058 cell invasion”.

On to `CCCCCCCC/C=C\CCCCCCCC(=O)OCC(O)COP(=O)(O)O` (stereo not drawn) [LPA 18:1], for which the Emax was 100% on LPA2; 100% on LPA3; 100% on LPA1 (RH7777, read-out: LPA1 Emax); 100% on LPA4. For the same compound, the “LPA5 μEmax” value at LPA5 amounted to 100.00 ± 0.00.

For the compound `CC(=O)O[C@H]1C(=O)[C@@]2(C)[C@H]([C@H](OC(=O)c3ccccc3)[C@]3(O)C[C@H](OC(=O)[C@H](O)[C@@H](NC(=O)c4ccccc4)c4ccccc4)C(C)=C1C3(C)C)[C@]1(OC(C)=O)CO[C@@H]1C[C@@H]2O` [PT, paclitaxel, reference compound], the “PT LD50 for reducing cell growth by 50%, applied alone” value in series [7] (PT 48 h, no ATX inhibitor) stood at 202 nM.

As a reminder, the Emax is the greatest response seen or fitted, relative to the assay's reference.
